Assay results: ChEMBL document CHEMBL2163259, “ADME-guided design and synthesis of aryloxanyl pyrazolone derivatives to block mutant superoxide dismutase 1 (SOD1) cytotoxicity and protein aggregation: potential application for the treatment of amyotrophic lateral sclerosis” (J Med Chem, 2012)

Key:
Caco-2 = assay: Apparent permeability from apical to basolateral side in human Caco2 cells; type: ADME, cell-based
[1] = Efflux ratio of permeability from basolateral to apical side over apical to basolateral side in human Caco2 cells; type: ADME, cell-based; conditions: Caco-2
[2] = Plasma concentration in B6SJL mouse at 300 mg/kg after 24 hrs by mass spectrometry; type: ADME, organism-based; design: dose 300 mg/kg
In short: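 B6SJL mice were given a single 300 mg/kg intraperitoneal bolus. Blood and brain were collected at 0, 1, 3, 6, 12 and 24 h, flash-frozen in liquid nitrogen and stored at -80 °C. Samples were analyzed by mass spectrometry with ESI ionization in MRM mode.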

Rattus norvegicus [3] = assay: Dose normalised AUC in Sprague-Dawley rat at 1 mg/kg, po; type: ADME, organism-based; design: dose 1 mg/kg, route oral; conditions: in vivo
In short: (§1)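 Sprague-Dawley rats given a single 1 mg/kg bolus, intravenous or oral. Plasma PK parameters (AUC, dose-normalised AUC, half-life, clearance, Vss, Cmax, Tmax, oral bioavailability) derived from plasma levels.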

[4] = Half life in Sprague-Dawley rat at 1 mg/kg, iv; type: ADME, organism-based; design: dose 1 mg/kg, route intravenous; conditions: in vivo; in short: as §1
[5] = Clearance in Sprague-Dawley rat at 1 mg/kg, iv; type: ADME, organism-based; design: dose 1 mg/kg, route intravenous; conditions: in vivo; in short: as §1
[6] = Cmax in Sprague-Dawley rat at 1 mg/kg, po; type: ADME, organism-based; design: dose 1 mg/kg, route oral; conditions: in vivo; in short: as §1
[7] = Tmax in Sprague-Dawley rat at 1 mg/kg, po; type: ADME, organism-based; design: dose 1 mg/kg, route oral; conditions: in vivo
In short: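 Sprague-Dawley rats received a single bolus of 1 mg/kg by i.v. or by oral route. Plasma PK parameters were derived from the plasma concentration profile.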

Rattus norvegicus [8] = assay: Oral bioavailability in Sprague-Dawley rat at 1 mg/kg; type: ADME, organism-based; conditions: in vivo
In short: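 Sprague-Dawley rats received a single bolus of 1 mg/kg, given both intravenously and orally. Plasma PK parameters, including oral bioavailability (F%), were derived from the two routes.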

Cytochrome P450 2C19 = Cytochrome P450 2C19 (Homo sapiens, UniProt P33261); assay: Inhibition of CYP2C19; type: ADME
In short: (§2)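 Reversible inhibition of CYP isozymes in human liver microsomes, each isozyme with a single probe substrate. CYP3A4 tested with both testosterone and midazolam. IC50 determined.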

Cytochrome P450 2D6 = Cytochrome P450 2D6 (Homo sapiens, UniProt P10635); assay: Inhibition of CYP2D6; type: ADME; in short: as §2
[9] = molecular target: Adenosine receptor A1 (Homo sapiens) (UniProt P30542); assay: Inhibition of human adenosine A1 receptor at 10 uM by radioligand displacement assay
In short: (§3)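 LeadProfilingScreen panel of 68 in vitro enzyme and receptor assays. Compound tested at 10 μM in duplicate.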

[10] = molecular target: Adenosine receptor A2a (Homo sapiens) (UniProt P29274); assay: Inhibition of human adenosine A2 receptor at 10 uM by radioligand displacement assay; in short: as §3
[11] = molecular target: Alpha-1B adrenergic receptor (Rattus norvegicus) (UniProt P15823); assay: Inhibition of rat adrenergic alpha1B receptor at 10 uM by radioligand displacement assay
In short: (§4)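 Single concentration of 10 μM, tested in duplicate as part of a contracted panel of 68 in vitro enzyme and receptor assays. The panel covers common adverse CNS, cardiovascular, pulmonary and genotoxic targets.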

[12] = molecular target: Alpha-2A adrenergic receptor (Homo sapiens) (UniProt P08913); assay: Inhibition of human adrenergic alpha2A receptor at 10 uM by radioligand displacement assay; in short: as §3
[13] = molecular target: B1 bradykinin receptor (Homo sapiens) (UniProt P46663); assay: Inhibition of human bradykinin B1 receptor at 10 uM by radioligand displacement assay; in short: as §3
[14] = molecular target: D(1A) dopamine receptor (Homo sapiens) (UniProt P21728); assay: Inhibition of human dopamine D1 receptor at 10 uM by radioligand displacement assay; in short: as §3
Homo sapiens = species: Homo sapiens; assay: Inhibition of human dopamine D4.2 receptor at 10 uM by radioligand displacement assay; in short: as §4
[15] = molecular target: Endothelin-1 receptor (Homo sapiens) (UniProt P25101); assay: Inhibition of human endothelin ETA at 10 uM by radioligand displacement assay; in short: as §4
[16] = molecular target: Endothelin receptor type B (Homo sapiens) (UniProt P24530); assay: Inhibition of human endothelin ETB at 10 uM by radioligand displacement assay; in short: as §4
[17] = molecular target: Pyroglutamylated RF-amide peptide receptor (Homo sapiens) (UniProt Q96P65); assay: Inhibition of human GPR103 receptor at 10 uM by radioligand displacement assay; in short: as §3
[18] = molecular target: Glucocorticoid receptor (Homo sapiens) (UniProt P04150); assay: Inhibition of human glucocorticoid receptor at 10 uM by radioligand displacement assay; in short: as §4
[19] = molecular target: Glutamate NMDA receptor (Rattus norvegicus) (UniProt P35439+Q00959+Q00960+Q00961+Q62645+Q8VHN2+Q9R1M7); assay: Inhibition of rat NMDA receptor glutamate and glycine binding site at 10 uM by radioligand displacement assay; type: protein-complex assay; in short: as §4
[20] = molecular target: Histamine H3 receptor (Homo sapiens) (UniProt Q9Y5N1); assay: Inhibition of human histamine H3 receptor at 10 uM by radioligand displacement assay; in short: as §4
[21] = molecular target: Cysteinyl leukotriene receptor 1 (Homo sapiens) (UniProt Q9Y271); assay: Inhibition of human cysteinyl CysLT1 receptor at 10 uM by radioligand displacement assay; in short: as §3
[22] = molecular target: Muscarinic acetylcholine receptor M2 (Homo sapiens) (UniProt P08172); assay: Inhibition of human muscarinic M2 receptor at 10 uM by radioligand displacement assay; in short: as §4
[23] = molecular target: Muscarinic acetylcholine receptor M3 (Homo sapiens) (UniProt P20309); assay: Inhibition of human muscarinic M3 receptor at 10 uM by radioligand displacement assay; in short: as §4
[24] = molecular target: Neuropeptide Y receptor type 1 (Homo sapiens) (UniProt P25929); assay: Inhibition of human Neuropeptide Y Y1 receptor at 10 uM by radioligand displacement assay; in short: as §3
[25] = molecular target: Kappa-type opioid receptor (Homo sapiens) (UniProt P41145); assay: Inhibition of human kappa-type opioid receptor at 10 uM by radioligand displacement assay; in short: as §4
[26] = molecular target: Platelet-activating factor receptor (Homo sapiens) (UniProt P25105); assay: Inhibition of platelet activating factor receptor at 10 uM by radioligand displacement assay; in short: as §4
Rattus norvegicus [27] = species: Rattus norvegicus; assay: Inhibition of rat Rolipram binding site at 10 uM by radioligand displacement assay; in short: as §4
[28] = molecular target: 5-hydroxytryptamine receptor 3A (Homo sapiens) (UniProt P46098); assay: Inhibition of human 5HT3A receptor at 10 uM by radioligand displacement assay; in short: as §3
[29] = molecular target: Sodium-dependent dopamine transporter (Homo sapiens) (UniProt Q01959); assay: Inhibition of human dopamine transporter at 10 uM by radioligand displacement assay; in short: as §4
[30] = molecular target: Sodium-dependent noradrenaline transporter (Homo sapiens) (UniProt P23975); assay: Inhibition of human norepinephrine transporter at 10 uM by radioligand displacement assay; in short: as §4
[31] = molecular target: Sodium-dependent serotonin transporter (Homo sapiens) (UniProt P31645); assay: Inhibition of human serotonin transporter at 10 uM by radioligand displacement assay; in short: as §4
Mus musculus = assay: Neuroprotective activity in SOD1 G93A mutant B6SJL mouse ALS model assessed as life extension at 10 mg/kg administered qd for 1 week (reference value: 125.7 +/- 4.9 days); type: functional

Sequence of Sodium-dependent serotonin transporter (Homo sapiens) (P31645 whole entry, looked up): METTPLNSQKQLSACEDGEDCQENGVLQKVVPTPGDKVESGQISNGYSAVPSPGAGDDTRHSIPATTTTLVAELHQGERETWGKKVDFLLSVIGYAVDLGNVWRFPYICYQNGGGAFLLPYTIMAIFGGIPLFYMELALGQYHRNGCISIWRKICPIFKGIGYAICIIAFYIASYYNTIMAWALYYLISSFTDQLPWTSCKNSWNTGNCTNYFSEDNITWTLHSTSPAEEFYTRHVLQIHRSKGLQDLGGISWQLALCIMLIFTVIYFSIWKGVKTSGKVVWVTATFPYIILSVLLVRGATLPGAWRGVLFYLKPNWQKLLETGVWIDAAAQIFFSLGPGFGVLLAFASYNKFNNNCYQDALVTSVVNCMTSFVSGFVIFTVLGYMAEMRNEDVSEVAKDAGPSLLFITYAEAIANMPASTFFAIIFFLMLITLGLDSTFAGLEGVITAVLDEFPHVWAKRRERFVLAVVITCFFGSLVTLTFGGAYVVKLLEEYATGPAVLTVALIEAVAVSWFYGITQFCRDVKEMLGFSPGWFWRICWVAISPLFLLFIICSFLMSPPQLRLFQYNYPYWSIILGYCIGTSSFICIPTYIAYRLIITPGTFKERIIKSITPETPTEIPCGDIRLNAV
Sequence of B1 bradykinin receptor (Homo sapiens) (P46663 whole entry): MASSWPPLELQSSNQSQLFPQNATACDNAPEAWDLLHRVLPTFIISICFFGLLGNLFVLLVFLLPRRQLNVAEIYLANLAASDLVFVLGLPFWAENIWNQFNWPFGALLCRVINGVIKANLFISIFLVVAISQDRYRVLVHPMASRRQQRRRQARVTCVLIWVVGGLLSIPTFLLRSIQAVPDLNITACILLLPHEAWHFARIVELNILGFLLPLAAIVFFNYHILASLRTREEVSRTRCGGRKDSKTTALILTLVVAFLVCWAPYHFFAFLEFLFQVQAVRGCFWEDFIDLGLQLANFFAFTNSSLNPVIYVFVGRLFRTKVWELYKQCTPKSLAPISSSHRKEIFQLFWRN
Sequence of Endothelin-1 receptor (Homo sapiens) (P25101 whole entry): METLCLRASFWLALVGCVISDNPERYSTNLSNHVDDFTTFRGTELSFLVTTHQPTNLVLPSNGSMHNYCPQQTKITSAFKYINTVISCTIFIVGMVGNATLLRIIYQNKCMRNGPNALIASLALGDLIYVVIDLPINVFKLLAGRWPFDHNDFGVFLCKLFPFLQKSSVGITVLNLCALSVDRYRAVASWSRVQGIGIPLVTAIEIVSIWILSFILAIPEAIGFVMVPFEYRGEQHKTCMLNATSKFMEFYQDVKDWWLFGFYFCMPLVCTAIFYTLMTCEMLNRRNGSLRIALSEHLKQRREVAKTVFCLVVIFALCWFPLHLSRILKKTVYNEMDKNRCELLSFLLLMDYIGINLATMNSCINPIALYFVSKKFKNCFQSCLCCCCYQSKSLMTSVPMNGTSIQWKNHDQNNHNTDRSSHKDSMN
Sequence of Glucocorticoid receptor (Homo sapiens) (P04150 whole entry): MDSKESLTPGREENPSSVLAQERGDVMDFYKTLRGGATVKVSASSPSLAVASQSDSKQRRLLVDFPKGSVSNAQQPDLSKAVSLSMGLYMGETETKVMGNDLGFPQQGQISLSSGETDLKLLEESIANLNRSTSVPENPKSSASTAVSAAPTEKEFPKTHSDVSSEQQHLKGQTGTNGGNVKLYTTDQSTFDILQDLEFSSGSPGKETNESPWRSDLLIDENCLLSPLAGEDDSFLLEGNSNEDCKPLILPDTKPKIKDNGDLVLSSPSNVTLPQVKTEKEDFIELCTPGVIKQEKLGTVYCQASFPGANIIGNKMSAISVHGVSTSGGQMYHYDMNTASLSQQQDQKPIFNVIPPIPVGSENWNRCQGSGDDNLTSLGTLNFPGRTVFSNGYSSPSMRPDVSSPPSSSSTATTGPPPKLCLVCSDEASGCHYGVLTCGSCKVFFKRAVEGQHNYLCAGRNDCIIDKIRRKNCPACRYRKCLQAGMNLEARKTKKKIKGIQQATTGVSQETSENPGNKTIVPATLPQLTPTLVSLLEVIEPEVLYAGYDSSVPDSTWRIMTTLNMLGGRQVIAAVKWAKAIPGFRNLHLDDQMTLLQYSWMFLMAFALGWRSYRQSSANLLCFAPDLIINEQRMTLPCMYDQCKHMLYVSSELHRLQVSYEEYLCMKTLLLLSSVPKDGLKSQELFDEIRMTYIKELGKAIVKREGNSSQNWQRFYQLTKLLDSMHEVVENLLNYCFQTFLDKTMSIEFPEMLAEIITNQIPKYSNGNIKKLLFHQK
Sequence of Cytochrome P450 2C19 (P33261 whole entry): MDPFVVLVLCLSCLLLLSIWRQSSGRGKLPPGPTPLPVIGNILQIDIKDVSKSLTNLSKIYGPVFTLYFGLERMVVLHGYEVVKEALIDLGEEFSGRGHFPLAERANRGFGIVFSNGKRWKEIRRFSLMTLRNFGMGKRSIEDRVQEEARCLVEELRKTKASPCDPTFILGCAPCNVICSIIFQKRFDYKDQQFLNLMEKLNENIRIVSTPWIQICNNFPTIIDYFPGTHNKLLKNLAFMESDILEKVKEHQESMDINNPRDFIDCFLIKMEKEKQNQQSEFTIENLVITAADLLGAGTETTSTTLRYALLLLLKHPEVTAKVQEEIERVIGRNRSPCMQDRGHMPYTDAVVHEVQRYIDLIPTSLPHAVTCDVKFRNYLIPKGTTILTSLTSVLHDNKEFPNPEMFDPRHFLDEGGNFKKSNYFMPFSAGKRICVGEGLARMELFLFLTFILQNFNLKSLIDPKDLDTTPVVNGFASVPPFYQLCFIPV
Sequence of Muscarinic acetylcholine receptor M2 (Homo sapiens) (P08172 whole entry): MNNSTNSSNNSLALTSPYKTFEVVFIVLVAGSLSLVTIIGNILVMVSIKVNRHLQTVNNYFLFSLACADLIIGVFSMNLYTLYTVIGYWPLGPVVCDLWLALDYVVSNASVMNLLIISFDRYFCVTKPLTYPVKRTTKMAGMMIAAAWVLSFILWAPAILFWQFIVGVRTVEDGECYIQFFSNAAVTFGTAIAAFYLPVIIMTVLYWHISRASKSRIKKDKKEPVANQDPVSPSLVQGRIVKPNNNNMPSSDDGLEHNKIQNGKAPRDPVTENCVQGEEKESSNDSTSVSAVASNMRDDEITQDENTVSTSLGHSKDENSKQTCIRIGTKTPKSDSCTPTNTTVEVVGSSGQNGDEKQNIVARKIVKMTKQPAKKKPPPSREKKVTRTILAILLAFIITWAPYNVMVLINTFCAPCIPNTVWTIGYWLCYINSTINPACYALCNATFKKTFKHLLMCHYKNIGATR
Sequence of Cysteinyl leukotriene receptor 1 (Homo sapiens) (Q9Y271 whole entry): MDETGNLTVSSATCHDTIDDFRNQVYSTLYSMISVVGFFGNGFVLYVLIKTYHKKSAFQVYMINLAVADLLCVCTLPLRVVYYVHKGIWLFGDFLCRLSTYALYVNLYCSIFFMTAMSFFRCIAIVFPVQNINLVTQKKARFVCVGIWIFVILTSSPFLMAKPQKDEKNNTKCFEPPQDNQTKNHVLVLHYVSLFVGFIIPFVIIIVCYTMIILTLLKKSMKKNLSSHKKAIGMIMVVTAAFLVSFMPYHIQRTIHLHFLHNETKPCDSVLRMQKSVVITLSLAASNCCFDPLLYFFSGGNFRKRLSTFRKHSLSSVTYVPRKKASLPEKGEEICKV
Sequence of Adenosine receptor A2a (Homo sapiens) (P29274 whole entry): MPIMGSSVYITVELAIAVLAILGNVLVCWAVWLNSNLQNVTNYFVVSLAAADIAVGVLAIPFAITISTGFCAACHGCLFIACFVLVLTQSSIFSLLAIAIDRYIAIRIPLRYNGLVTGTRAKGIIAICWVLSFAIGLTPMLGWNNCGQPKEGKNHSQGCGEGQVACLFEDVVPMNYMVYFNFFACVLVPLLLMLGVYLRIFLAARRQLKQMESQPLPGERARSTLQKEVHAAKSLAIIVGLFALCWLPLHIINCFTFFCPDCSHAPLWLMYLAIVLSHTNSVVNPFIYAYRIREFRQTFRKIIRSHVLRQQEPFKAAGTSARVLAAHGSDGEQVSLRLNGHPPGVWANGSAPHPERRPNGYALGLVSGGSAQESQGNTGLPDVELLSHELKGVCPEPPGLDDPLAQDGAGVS
Sequence of Sodium-dependent dopamine transporter (Homo sapiens) (Q01959 whole entry): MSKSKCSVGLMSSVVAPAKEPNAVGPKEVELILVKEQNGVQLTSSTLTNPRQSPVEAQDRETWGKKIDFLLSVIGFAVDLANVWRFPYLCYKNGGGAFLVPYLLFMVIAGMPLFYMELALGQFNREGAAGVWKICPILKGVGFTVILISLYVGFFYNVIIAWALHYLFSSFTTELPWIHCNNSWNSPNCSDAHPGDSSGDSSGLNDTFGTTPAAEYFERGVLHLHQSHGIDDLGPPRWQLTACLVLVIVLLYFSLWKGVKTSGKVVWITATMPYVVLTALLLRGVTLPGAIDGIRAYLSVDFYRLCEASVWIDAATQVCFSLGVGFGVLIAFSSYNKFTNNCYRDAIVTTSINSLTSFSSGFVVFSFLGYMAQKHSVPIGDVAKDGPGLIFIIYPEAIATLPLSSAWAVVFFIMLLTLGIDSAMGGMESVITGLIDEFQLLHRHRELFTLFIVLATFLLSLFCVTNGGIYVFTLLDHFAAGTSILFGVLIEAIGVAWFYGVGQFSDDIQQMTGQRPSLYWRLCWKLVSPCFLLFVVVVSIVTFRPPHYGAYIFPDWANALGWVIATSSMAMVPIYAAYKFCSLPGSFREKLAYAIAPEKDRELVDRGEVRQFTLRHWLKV
Sequence of Neuropeptide Y receptor type 1 (Homo sapiens) (P25929 whole entry): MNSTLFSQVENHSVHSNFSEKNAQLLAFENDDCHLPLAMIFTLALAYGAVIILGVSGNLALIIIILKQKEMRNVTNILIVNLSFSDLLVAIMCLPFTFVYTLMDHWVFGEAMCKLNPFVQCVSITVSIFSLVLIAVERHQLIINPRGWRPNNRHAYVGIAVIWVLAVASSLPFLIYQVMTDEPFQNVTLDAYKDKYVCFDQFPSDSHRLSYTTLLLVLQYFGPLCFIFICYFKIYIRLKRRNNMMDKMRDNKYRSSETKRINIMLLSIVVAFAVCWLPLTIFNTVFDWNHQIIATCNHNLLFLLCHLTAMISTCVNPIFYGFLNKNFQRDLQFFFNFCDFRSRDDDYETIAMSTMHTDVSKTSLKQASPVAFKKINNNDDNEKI

O=c1cc(COc2cc(Cl)cc(Cl)c2)[nH][nH]1
Papp (Caco-2): 36.7 ×10⁻⁶ cm/s | efflux ratio [1]: 0.4 | concentration at 24 h [2]: 6.5 µM | AUC/dose (Rattus norvegicus [3]): 50 ng·h/mL/mg/kg | half-life [4]: 2.1 h | clearance [5]: 92 mL/min/kg | Cmax [6]: 39 ng/mL | Tmax [7]: 0.25 h | F (Rattus norvegicus [8]): 27% | IC50 (Cytochrome P450 2C19): 20 µM | IC50 (Cytochrome P450 2D6): > 50 µM | inhibition [9]: 15% | inhibition [10]: -2% | inhibition [11]: 0% | inhibition [12]: 8% | inhibition [13]: 5% | inhibition [14]: 3% | inhibition (Homo sapiens): -3% | inhibition [15]: 3% | inhibition [16]: 0% | inhibition [17]: 3% | inhibition [18]: 4% | inhibition [19]: 5% | inhibition [20]: 15% | inhibition [21]: 0% | inhibition [22]: -2% | inhibition [23]: -4% | inhibition [24]: -1% | inhibition [25]: -9% | inhibition [26]: -1% | inhibition (Rattus norvegicus [27]): -2% | inhibition [28]: 7% | inhibition [29]: 11% | inhibition [30]: -10% | inhibition [31]: -6% | Survival (Mus musculus): 135 days
